According to ChEMBL document CHEMBL1137574, “Synthesis and structure-activity relationship for a novel class of potent and selective carbamate-based inhibitors of hormone selective lipase with acute in vivo antilipolytic effects” (J Med Chem, 2007):
The source made the active and inactive calls. The rule behind the calls is not given here.

Legend:
Rattus norvegicus = test: Antilipolytic activity in Sprague-Dawley rat at 10 mg/kg, po; type: ADME, organism-based; design: dose 10 mg/kg, route oral; conditions: in vivo
Method in brief: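 Male Sprague-Dawley rats, 12 weeks old, fasted overnight; single 10 mg/kg p.o. dose (n = 4 per group; vehicle n = 8). Orbital plexus blood under isoflurane taken at baseline (0.5 h predose) and 1, 3 and 5 h postdose into EDTA tubes with 0.1% NaF. Plasma glycerol measured on an automated analyzer as the antilipolytic endpoint.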

Cytochrome P450 2D6 = Cytochrome P450 2D6 (Homo sapiens, UniProt P10635); test: Inhibition of CYP2D6 in human liver microsome; type: ADME; conditions: microsomes
Method in brief: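 Pooled human liver microsomes (0.1 mg, ≥15 donors) incubated 10 min at 37 °C with 1 mM NADPH and test compound at 20 µM, in triplicate. Substrates at Km: CYP1A2, 14C-phenacetin 40 µM; CYP2D6, 14C-dextromethorphan 3 µM. Conversion read by charcoal extraction then scintillation counting of the supernatant.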

[1] = Drug level in Sprague-Dawley rat at 10 mg/kg, po after 1 hr; type: ADME, organism-based; design: dose 10 mg/kg, route oral; conditions: in vivo, read-out: Drug uptake
Method in brief: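 Overnight-fasted male Sprague-Dawley rats received 10 mg/kg p.o. (n = 4). Plasma from orbital blood was collected into EDTA/NaF tubes, stored at -80 °C, and drug measured by turbulent-flow chromatography–MS/MS against plasma calibration curves (10-3000 ng/mL).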

Hormone-sensitive lipase = target: T1, Hormone-sensitive lipase (Homo sapiens, UniProt Q05469); test: Inhibition of recombinant human hormone-sensitive lipase
T1 sequence (Q05469 whole entry): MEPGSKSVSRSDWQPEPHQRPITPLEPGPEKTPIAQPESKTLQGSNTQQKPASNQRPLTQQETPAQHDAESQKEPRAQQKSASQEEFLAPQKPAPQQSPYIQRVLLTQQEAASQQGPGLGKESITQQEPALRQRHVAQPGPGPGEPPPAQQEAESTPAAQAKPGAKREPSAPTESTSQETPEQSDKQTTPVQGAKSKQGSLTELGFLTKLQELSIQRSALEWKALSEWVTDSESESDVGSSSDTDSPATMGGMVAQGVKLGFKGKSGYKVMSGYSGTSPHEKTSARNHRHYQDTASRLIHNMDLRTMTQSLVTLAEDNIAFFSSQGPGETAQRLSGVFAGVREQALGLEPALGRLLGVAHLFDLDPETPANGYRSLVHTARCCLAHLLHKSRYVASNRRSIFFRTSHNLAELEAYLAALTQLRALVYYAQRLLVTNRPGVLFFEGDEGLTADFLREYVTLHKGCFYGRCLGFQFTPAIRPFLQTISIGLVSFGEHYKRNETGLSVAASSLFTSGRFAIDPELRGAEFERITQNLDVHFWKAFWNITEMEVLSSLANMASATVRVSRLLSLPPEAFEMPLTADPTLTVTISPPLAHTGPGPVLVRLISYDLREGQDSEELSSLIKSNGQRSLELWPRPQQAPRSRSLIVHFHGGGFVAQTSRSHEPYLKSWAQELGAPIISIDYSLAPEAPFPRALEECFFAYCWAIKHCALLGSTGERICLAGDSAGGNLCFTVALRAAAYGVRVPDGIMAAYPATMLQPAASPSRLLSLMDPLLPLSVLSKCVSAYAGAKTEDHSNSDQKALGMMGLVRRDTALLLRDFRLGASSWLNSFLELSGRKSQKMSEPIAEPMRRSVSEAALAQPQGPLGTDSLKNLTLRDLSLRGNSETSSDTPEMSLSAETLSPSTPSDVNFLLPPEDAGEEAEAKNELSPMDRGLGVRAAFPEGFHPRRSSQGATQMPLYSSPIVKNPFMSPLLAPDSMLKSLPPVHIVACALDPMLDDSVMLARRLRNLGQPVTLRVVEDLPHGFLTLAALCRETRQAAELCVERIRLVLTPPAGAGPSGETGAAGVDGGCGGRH

[2] = target: T2, Pancreatic triacylglycerol lipase (Homo sapiens) (UniProt P16233); test: Inhibition of Pancreatic lipase
T2 sequence (whole entry): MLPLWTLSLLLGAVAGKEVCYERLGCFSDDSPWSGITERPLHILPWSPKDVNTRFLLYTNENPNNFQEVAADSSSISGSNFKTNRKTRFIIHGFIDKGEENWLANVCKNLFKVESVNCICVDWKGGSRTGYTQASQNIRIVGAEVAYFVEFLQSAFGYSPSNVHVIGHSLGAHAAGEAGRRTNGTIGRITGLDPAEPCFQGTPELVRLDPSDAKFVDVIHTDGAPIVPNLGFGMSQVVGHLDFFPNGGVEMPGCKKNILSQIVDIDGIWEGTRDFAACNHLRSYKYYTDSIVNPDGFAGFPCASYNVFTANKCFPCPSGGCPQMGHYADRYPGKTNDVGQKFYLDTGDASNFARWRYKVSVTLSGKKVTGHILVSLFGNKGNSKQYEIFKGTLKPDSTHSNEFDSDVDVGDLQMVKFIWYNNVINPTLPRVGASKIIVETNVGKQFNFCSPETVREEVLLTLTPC
Method in brief: (§1)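 Lipase inhibition (pancreatic, bovine lipoprotein, human hepatic) used a fluorochrome (NBD)-labelled triacylglyceride substrate. Inhibitor at six concentrations, 5-fold dilutions from a maximum of 100 µM, each point the mean of two measurements. IC50 from sigmoidal variable-slope nonlinear regression.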

[3] = target: T3, Lipoprotein lipase (Bos taurus) (UniProt P11151); test: Inhibition of bovin lipoprotein lipase; method in brief: as §1
T3 sequence (whole entry): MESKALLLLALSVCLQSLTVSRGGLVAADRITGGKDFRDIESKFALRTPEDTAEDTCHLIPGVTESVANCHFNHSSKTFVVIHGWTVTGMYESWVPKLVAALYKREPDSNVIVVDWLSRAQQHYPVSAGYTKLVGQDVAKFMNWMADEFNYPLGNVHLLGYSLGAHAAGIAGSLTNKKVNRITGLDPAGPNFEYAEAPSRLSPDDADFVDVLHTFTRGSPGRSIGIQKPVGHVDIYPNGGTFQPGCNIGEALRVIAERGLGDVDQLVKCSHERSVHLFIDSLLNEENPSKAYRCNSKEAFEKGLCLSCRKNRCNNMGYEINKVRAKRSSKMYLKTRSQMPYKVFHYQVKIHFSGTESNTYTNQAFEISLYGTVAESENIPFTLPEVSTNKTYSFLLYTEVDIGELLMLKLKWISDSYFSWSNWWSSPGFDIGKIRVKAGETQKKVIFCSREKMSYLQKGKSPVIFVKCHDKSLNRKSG

Cholinesterase = Cholinesterase (Homo sapiens, UniProt P06276); test: Inhibition of butyrylcholine esterase
Cholinesterase, sequence (P06276 whole entry): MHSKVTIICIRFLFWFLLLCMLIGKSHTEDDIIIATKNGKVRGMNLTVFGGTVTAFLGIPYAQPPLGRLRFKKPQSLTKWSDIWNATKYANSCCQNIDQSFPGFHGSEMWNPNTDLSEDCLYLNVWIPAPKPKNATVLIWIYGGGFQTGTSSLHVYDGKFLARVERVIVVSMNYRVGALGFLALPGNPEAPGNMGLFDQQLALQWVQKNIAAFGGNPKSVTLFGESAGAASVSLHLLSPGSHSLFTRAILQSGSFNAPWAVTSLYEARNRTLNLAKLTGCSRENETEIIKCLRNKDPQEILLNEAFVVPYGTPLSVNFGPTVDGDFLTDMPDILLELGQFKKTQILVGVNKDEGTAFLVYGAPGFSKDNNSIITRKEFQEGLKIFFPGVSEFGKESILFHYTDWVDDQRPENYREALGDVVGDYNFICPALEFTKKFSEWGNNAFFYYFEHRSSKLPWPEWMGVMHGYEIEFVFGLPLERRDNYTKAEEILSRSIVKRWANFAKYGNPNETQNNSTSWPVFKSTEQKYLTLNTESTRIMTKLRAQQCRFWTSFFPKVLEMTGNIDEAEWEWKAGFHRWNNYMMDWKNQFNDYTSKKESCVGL

Cytochrome P450 2D6, sequence (P10635 whole entry): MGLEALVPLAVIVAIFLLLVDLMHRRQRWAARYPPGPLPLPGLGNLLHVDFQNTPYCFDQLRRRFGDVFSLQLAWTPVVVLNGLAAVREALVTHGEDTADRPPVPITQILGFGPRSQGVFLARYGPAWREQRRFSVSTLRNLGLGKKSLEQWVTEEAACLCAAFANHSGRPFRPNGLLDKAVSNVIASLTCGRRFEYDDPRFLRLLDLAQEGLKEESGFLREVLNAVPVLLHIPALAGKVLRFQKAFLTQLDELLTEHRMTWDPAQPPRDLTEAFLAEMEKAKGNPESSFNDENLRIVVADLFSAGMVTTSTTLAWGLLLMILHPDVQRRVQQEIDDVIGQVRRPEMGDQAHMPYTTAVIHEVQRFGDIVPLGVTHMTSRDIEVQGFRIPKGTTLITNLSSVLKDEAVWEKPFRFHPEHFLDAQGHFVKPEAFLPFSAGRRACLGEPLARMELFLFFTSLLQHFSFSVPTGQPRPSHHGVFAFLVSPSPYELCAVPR

| Compound | Activity (Rattus norvegicus) | Activity (Cytochrome P450 2D6) | concentration at 1 h [1] [ng/mL] | IC50 (Hormone-sensitive lipase) [nM] | Activity [2] | Activity [3] | IC50 (Cholinesterase) [nM] |
| --- | --- | --- | --- | --- | --- | --- | --- |
| O=C(Oc1ccc(Oc2ccc(C(F)(F)F)cn2)cc1)N1CCC(O)CC1 | Active | Not Active | 3200 | 500 | inactive | inactive | > 50000 |
| O=C(Oc1ccc(Oc2ccc(C(F)(F)F)cn2)cc1)N1CCC(CO)CC1 | Active | Not Active | 379 | 110 | inactive | inactive | > 50000 |
